Measurements taken from PubChem BioAssay AID504383 (The Scripps Research Institute Molecular Screening Center, 2011).
Among all 2,500 compounds or so, about 1,200 (48%) were called active. The set was probably picked from earlier hits. The list shows a part of the results. Values without a mark were called inactive.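 How the source made its calls: active means mean activation above the low control average plus 3 SD, as set in the primary screen (cut at about 12% in these data); inactive means the rest.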

biological target: Troponin I, cardiac muscle (Homo sapiens) + Troponin T, cardiac muscle (Homo sapiens) + Troponin C, slow skeletal and cardiac muscles (Homo sapiens) (UniProt P19429+P45379+P63316); test: cardiac RTF calcium sensitivity activators, confirmation, biochemical, IANBD-TnC fluorescence, triplicate (AID 504383); details: IANBD-labeled cardiac RTF, Ca2+ sensitivity fluorescence; at 7.2 µM; active compounds read high; scaled from EC20 to saturating calcium; tested at EC20 calcium, 0.472 mM;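 further: 0% = DMSO at 0.472 mM calcium and 100% = DMSO at 2.9 mM calcium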
In short: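 Material: labelled regulated thin filaments; Reagent: 0.472 mM calcium; Incubation: 15 min compound incubation with filaments at 25 °C; Detection: filament fluorescence intensity; Evaluation: fluorescence increase normalised to calcium controls; Benchmarks: low control EC20 calcium, high control EC100 calcium.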

Question: With `C=CCN(C(=O)CNS(=O)(=O)c1ccccc1)C(C(=O)NCCOC)c1ccncc1` (stereo unspecified) as the molecule, how does the activation read?
Answer: 16.9% (active)

Question: Which activation does the source give for `O=[N+]([O-])c1ccc(N(c2ccccc2)c2ccccc2)cc1` here?
Answer: 14.5% (active)

Question: With `CCOC(=O)Cn1nc2sc3ccccc3n2c(=O)c1=O` as the molecule, how does the activation read?
Answer: 8.56%

Question: How did the activation turn out when `COC(=O)c1[nH]c2ccc(C)cc2c1NC(=O)C(C)N1CCN(C2CCCCC2)CC1` (stereo unspecified) was run?
Answer: 10.5%

Question: `O=C(NN1C(=O)/C(=C/c2ccc(O)cc2)SC1=S)c1cccc(O)c1` was tested. Which activation did it give?
Answer: 12.5% (active)

Question: With `O=C(COC(=O)c1ccc(S(=O)(=O)N2CCCC2)cc1)NCc1ccco1` as the molecule, how does the activation read?
Answer: 11.6% (active)

Question: For `NS(=O)(=O)c1ccc(-c2ccc(/C=C3\SC(=S)N(C4CCS(=O)(=O)C4)C3=O)o2)cc1` (stereo unspecified), which activation is on record?
Answer: 17.8% (active)

Question: With `COC(=O)c1c(NC(=O)CN2CCN(c3cccc(Cl)c3)CC2)sc(C)c1C` as the molecule, how does the activation read?
Answer: 13.4% (active)

Question: For `Cc1ccc([N+](=O)[O-])c(OCCCN2C(=O)NC(C)(C)C2=O)c1`, which activation is on record?
Answer: 11%

Question: With `CCC(c1nnnn1C1CCCCC1)N1CCN(C(=O)c2ccco2)CC1` (stereo unspecified) as the molecule, how does the activation read?
Answer: 23.4% (active)

Question: For `Cc1ccccc1NS(=O)(=O)c1ccc(OCC(=O)N2CCCCC2)cc1`, which activation is on record?
Answer: 6.33%

Question: `O=C(Nc1ccccc1OC(=O)c1ccccc1)c1ccccc1` was tested. Which activation did it give?
Answer: 235% (active)

Question: For `Cc1ccc(OCc2ccc(C(=O)O)o2)cc1C`, which activation is on record?
Answer: 4.06%

Question: `CN(C)c1ccc(C=C2SC(=S)NC2=O)cc1` was tested. Which activation did it give?
Answer: 11.7% (active)

Question: With `O=C1/C(=C/c2ccc(N3CCCC3)cc2)NC(=S)N1C1CC1` as the molecule, how does the activation read?
Answer: 1.84%

Question: How did the activation turn out when `Oc1[nH]c2ccccc2c1N=Nc1ccccc1Cl` was run?
Answer: 4.59%

Question: For `COc1ccc2nc3ccccc3nc2c1NC(=O)c1ccc(Cl)cc1Cl`, which activation is on record?
Answer: 6.58%

Question: Which activation does the source give for `N#CC1(NC(=O)CN2CCN(S(=O)(=O)c3ccccc3F)CC2)CCCC1` here?
Answer: 2.39%

Question: `CC1(C)CC2CC(C)(CN2C(=S)Nc2ccccc2F)C1` (stereo unspecified) was tested. Which activation did it give?
Answer: 3.28%

Question: Which activation does the source give for `Oc1ccc2nnc3c(Br)cnn3c2c1` here?
Answer: 7.23%

Question: Which activation does the source give for `CCn1c(C)c(CCC(=O)O)c(=O)n2nc(-c3ccccc3OC)cc12` here?
Answer: 11.7% (active)

Question: How did the activation turn out when `O=C(c1ccccc1)c1ccccc1C(=O)c1ccccc1` was run?
Answer: 12.7% (active)

Question: `COc1ccc(S(=O)(=O)N2CCC(C(=O)NC(C)CCc3ccccc3)CC2)cc1` (stereo unspecified) was tested. Which activation did it give?
Answer: 11.2%

Question: For `CC1CC(C)CN(CCOCCSc2ccccc2)C1` (stereo unspecified), which activation is on record?
Answer: 76.1% (active)

Question: How did the activation turn out when `N#C/C(=C/c1ccc(N2CCOCC2)o1)C(=O)NC1CCCCC1` was run?
Answer: -0.07%

Question: Which activation does the source give for `COc1cc(NC(=O)C2CCCCN2)ccc1OCC(C)C` (stereo unspecified) here?
Answer: 15.1% (active)
